Assay [1] relates to Rattus norvegicus. The assay can be described thus: Anxiolytic activity in Sprague-Dawley rat assessed as reduction of total number of open arm entries at 50 mg/kg, ip after 5 mins by plus-maze test. It is filed as functional. The settings on record: route intraperitoneal. The gist of the method:
(§1)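 Male Sprague-Dawley rats (180-200 g), group-housed 6/cage at 24 ± 1 °C, 12 h light/dark, free food and water except during testing. Dosed ip. Elevated four-arm maze (two open, two enclosed arms); entries into and time in open arms, and total arm entries, scored over a 5 min session versus vehicle-treated controls.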

For another assay, the target named is Translocator protein (Rattus norvegicus, UniProt P16257). The assay can be described thus: Displacement of [3H]PK11195 from translocator protein in rat kidney mitochondrial membrane. It is filed as cell membranes. (In general: Displacement assays read how much labelled ligand stays bound in the presence of the test substance.)
Sequence of Translocator protein (P16257 whole entry, looked up): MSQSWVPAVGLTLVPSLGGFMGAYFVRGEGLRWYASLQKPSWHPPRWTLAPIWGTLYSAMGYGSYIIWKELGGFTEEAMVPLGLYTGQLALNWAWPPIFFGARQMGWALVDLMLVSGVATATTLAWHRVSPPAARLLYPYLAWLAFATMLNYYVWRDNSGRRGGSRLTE
Another assay concerns C6. The experiment in a line: Induction of pregnenolone biosynthesis in rat C6 cells assessed as increase in pregnenolone level at 40 uM after 2 hrs by ELISA relative to control. In kind it is functional. The method, boiled down: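 Rat C6 glioma cells grown in DMEM with 10% FBS, 2 mM L-glutamine, penicillin/streptomycin, seeded ~10 000 cells/well. Exposed to compound at 40 µM for 2 h at 37 °C, with DMSO/ethanol ≤0.5% (v/v) kept constant. Pregnenolone secreted into the medium measured by competitive ELISA; mean ± SEM of at least three determinations.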
(An ELISA detects its analyte on a solid surface through an enzyme-linked reagent.)

For assay [2], the system named is Rattus norvegicus. The experiment in a line: Anxiolytic activity in Sprague-Dawley rat assessed as increase in total number of open arm entries at 30 mg/kg, ip by plus-maze test. Conditions: route intraperitoneal. It is filed as functional. The method, boiled down:
as §1

By Ki is commonly meant a measure of affinity in units of concentration, obtained from inhibition or displacement. A low value points to higher affinity. For the compound `CCCCCCN(CCCCCC)C(=O)C(=O)c1c(-c2ccc(F)cc2)[nH]c2ccc(Cl)cc12`, the values for the Activity in the assay with Rattus norvegicus [1], in the assay with C6 and with Rattus norvegicus [2] were 2, 135% and 9.8, respectively. The affinity on Translocator protein, expressed as Ki, was 7.75 nM.

Source of the values: ChEMBL document CHEMBL1140064, “Anxiolytic-like effects of N,N-dialkyl-2-phenylindol-3-ylglyoxylamides by modulation of translocator protein promoting neurosteroid biosynthesis” (J Med Chem, 2008).
